# Experimental data from PMC9305210 (British Journal of Clinical Pharmacology, 2022).
# Legend:
# [1] = Safety and tolerability; type: in vivo, human; conditions: for tolerability: 100‐400 mg/day for up to 14 days, healthy subjects; for TEAE leading to discontinuation: one subject
# In short: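 Randomized, double-blind, placebo-controlled; cohorts of 8 (6:2) healthy adults given oral solution daily for a planned 14 days after ≥8 h fast, confined on site days −3 to 15 plus 1 follow-up day. Monitoring covered AEs, physical examination, BMI, vital signs, ECG and clinical laboratory tests. Subjects with ≥1 treatment-emergent AE counted across all subjects receiving at least one dose.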
# [2] = healthy subjects, cited from earlier work
# [3] = tested on: 24HC levels in the brain; conditions: single oral administration in mice; cited from earlier work
# [4] = tested on: CH24H; conditions: CH24H‐knockout mice vs wild‐type controls; cited from earlier work
# [5] = Soticlestat total, n = 30, listed as soticlestat
compound,measurement,setting,value
"O=C(c1cccnc1-c1ccncc1)N1CCC(O)(Cc2ccccc2)CC1 [Soticlestat, soticlestat]",Number of subjects (%) with TEAEs: Moderate,"[1]; 100 mg QD, n = 6",0
same,Number of subjects (%) with TEAEs: Not related,"[1]; 100 mg QD, n = 6",0
same,Number of subjects (%) with TEAEs: Related,"[1]; 100 mg QD, n = 6",0
same,Number of subjects (%) with TEAEs: Severe,"[1]; 100 mg QD, n = 6",0
same,Number of subjects (%): Deaths,"[1]; 100 mg QD, n = 6",0
same,Number of subjects (%) with SAEs,"[1]; 300 mg BID, n = 6",0
same,Number of subjects (%) with TEAEs,"[1]; 300 mg BID, n = 6",5 (83.3)
same,Number of subjects (%) with TEAEs: Leading to discontinuation,"[1]; 300 mg BID, n = 6",1 (16.7)
same,Number of subjects (%) with TEAEs: Mild,"[1]; 300 mg BID, n = 6",5 (83.3)
same,Number of subjects (%) with TEAEs: Moderate,"[1]; 300 mg BID, n = 6",0
same,Number of subjects (%) with TEAEs: Not related,"[1]; 300 mg BID, n = 6",0
same,Number of subjects (%) with TEAEs: Related,"[1]; 300 mg BID, n = 6",5 (83.3)
same,Number of subjects (%) with TEAEs: Severe,"[1]; 300 mg BID, n = 6",0
same,Number of subjects (%): Deaths,"[1]; 300 mg BID, n = 6",0
same,Number of subjects (%) with SAEs,"[1]; 300 mg QD, n = 6",0
same,Number of subjects (%) with TEAEs,"[1]; 300 mg QD, n = 6",1 (16.7)
same,Number of subjects (%) with TEAEs: Leading to discontinuation,"[1]; 300 mg QD, n = 6",0
same,Number of subjects (%) with TEAEs: Mild,"[1]; 300 mg QD, n = 6",1 (16.7)
same,Number of subjects (%) with TEAEs: Moderate,"[1]; 300 mg QD, n = 6",0
same,Number of subjects (%) with TEAEs: Not related,"[1]; 300 mg QD, n = 6",0
same,Number of subjects (%) with TEAEs: Related,"[1]; 300 mg QD, n = 6",1 (16.7)
same,Number of subjects (%) with TEAEs: Severe,"[1]; 300 mg QD, n = 6",0
same,Number of subjects (%): Deaths,"[1]; 300 mg QD, n = 6",0
same,Number of subjects (%) with SAEs,"[1]; 400 mg QD, n = 6",0
same,Number of subjects (%) with TEAEs,"[1]; 400 mg QD, n = 6",5 (83.3)
same,Number of subjects (%) with TEAEs: Leading to discontinuation,"[1]; 400 mg QD, n = 6",0
same,Number of subjects (%) with TEAEs: Mild,"[1]; 400 mg QD, n = 6",4 (66.7)
same,Number of subjects (%) with TEAEs: Moderate,"[1]; 400 mg QD, n = 6",1 (16.7)
same,Number of subjects (%) with TEAEs: Not related,"[1]; 400 mg QD, n = 6",1 (16.7)
same,Number of subjects (%) with TEAEs: Related,"[1]; 400 mg QD, n = 6",4 (66.7)
same,Number of subjects (%) with TEAEs: Severe,"[1]; 400 mg QD, n = 6",0
same,Number of subjects (%): Deaths,"[1]; 400 mg QD, n = 6",0
same,Number of subjects (%) with SAEs,"[1]; 600 mg QD, n = 6",0
same,Number of subjects (%) with TEAEs,"[1]; 600 mg QD, n = 6",3 (50.0)
same,Number of subjects (%) with TEAEs: Leading to discontinuation,"[1]; 600 mg QD, n = 6",1 (16.7)
same,Number of subjects (%) with TEAEs: Mild,"[1]; 600 mg QD, n = 6",2 (33.3)
same,Number of subjects (%) with TEAEs: Moderate,"[1]; 600 mg QD, n = 6",0
same,Number of subjects (%) with TEAEs: Not related,"[1]; 600 mg QD, n = 6",0
same,Number of subjects (%) with TEAEs: Related,"[1]; 600 mg QD, n = 6",3 (50.0)
same,Number of subjects (%) with TEAEs: Severe,"[1]; 600 mg QD, n = 6",1 (16.7)
same,Number of subjects (%): Deaths,"[1]; 600 mg QD, n = 6",0
same,tolerability,[1],generally well tolerated
same,tolerability,[1]; listed as soticlestat,well tolerated in most healthy subjects up to 400 mg daily
same,Number of subjects (%) with SAEs,"[1]; Soticlestat total, n = 30",0
same,Number of subjects (%) with TEAEs,"[1]; Soticlestat total, n = 30",14 (46.7)
same,Number of subjects (%) with TEAEs: Leading to discontinuation,"[1]; Soticlestat total, n = 30",2 (6.7)
same,Number of subjects (%) with TEAEs: Mild,"[1]; Soticlestat total, n = 30",12 (40.0)
same,Number of subjects (%) with TEAEs: Moderate,"[1]; Soticlestat total, n = 30",1 (3.3)
same,Number of subjects (%) with TEAEs: Not related,"[1]; Soticlestat total, n = 30",1 (3.3)
same,Number of subjects (%) with TEAEs: Related,"[1]; Soticlestat total, n = 30",13 (43.3)
same,Number of subjects (%) with TEAEs: Severe,"[1]; Soticlestat total, n = 30",1 (3.3)
same,Number of subjects (%): Deaths,"[1]; Soticlestat total, n = 30",0
same,Number of subjects (%) with TEAEs,[1]; [5],14
same,Number of subjects (%) with TEAEs: Related,[1]; [5],13
same,"clinical laboratory (including hormones), vital signs, physical examination, eye examination or electrocardiographic findings",[1]; all doses,No clinically significant findings
same,liver function test results,[1]; all doses,No subjects had abnormal liver function test results
same,number of TEAE events considered related to soticlestat,[1]; all doses,31
same,proportion of TEAEs transient and mild in intensity,[1]; all doses,91%
same,serious AEs,[1]; all doses,No serious AEs were reported
same,proportion of TEAEs transient and mild in intensity,"[1]; all doses, listed as soticlestat",over 90%
same,outcome of TEAEs,[1]; before study exit on day 15,reversible and resolved without treatment
same,TEAE leading to discontinuation,"[1]; 300 mg BID (cohort 3), study day 9",mild event of confusional state
same,TEAE leading to discontinuation,"[1]; 600 mg QD (cohort 4), study day 10",severe event of acute psychosis
same,total number of TEAEs reported,"[1]; subjects administered soticlestat, all doses",45
same,tolerability of single doses,[2]; doses up to 1350 mg,well tolerated
same,circulating levels of 24HC,[2]; single rising doses,dose‐dependent reduction
same,24HC levels in the brain,[3],dose‐dependent reduction in 24HC levels in the brain
same,soticlestat distribution in the brain,[4],substantially lower level of soticlestat distribution in the brain than wild‐type controls
